Series [1] deals with CYP2B6 (Homo sapiens, UniProt P20813). Put plainly: Induction of CYP2B6 in cryopreserved human hepatocytes measured after 48 hrs. Type of series: ADME, cell-based. An outline of the steps: (§1)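 Cryopreserved human hepatocytes incubated for 48 hr, with enzyme activity as read-out. Induction expressed as EC50 and Emax.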
Series [2] is described as follows: Drug metabolism in cynomolgus monkey cryopreserved hepatocytes assessed as metabolite M7 formation. Type of series: ADME, cell-based, Macaca fascicularis, Hepatocyte.
The test system of series [3] is Rattus norvegicus. Put plainly: Volume of distribution at steady state […] in Sprague-Dawley rat at 0.1 to 1 mg/kg, iv. Type of series: ADME, organism-based. The following applies: in vivo. An outline of the steps: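 IV pharmacokinetics in Sprague-Dawley rats at 0.1–1.0 mg/kg. CLp, elimination t½ and Vss derived.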
A short description of series [4]: Drug metabolism in human cryopreserved hepatocytes assessed as metabolite M5 formation. Type of series: ADME, cell-based, Hepatocyte.
The nature of series [5]: Drug metabolism in cynomolgus monkey cryopreserved hepatocytes assessed as metabolite M6 formation. The series is classed as ADME, cell-based, Macaca fascicularis, Hepatocyte.
A short description of series [6]: Drug metabolism in rat cryopreserved hepatocytes assessed as metabolite M6 formation. Type of series: ADME, cell-based, Hepatocyte.
The target of series [7] is Muscarinic acetylcholine receptor M3 (Rattus norvegicus, UniProt P08483). Put plainly: Activity at rat M3 receptor.
The nature of series [8]: Unbound brain concentration in rat. Type of series: ADME, tissue-based.
A short description of series [9]: Drug metabolism in human cryopreserved hepatocytes assessed as metabolite M1 formation. Type of series: ADME, cell-based, Hepatocyte.
Series [10] has as its target Muscarinic acetylcholine receptor M5 (Rattus norvegicus, UniProt P08911). In words: Activity at rat M5 receptor.
A short description of series [11]: Drug metabolism in rat cryopreserved hepatocytes assessed as metabolite M1 formation. Type of series: ADME, cell-based, Hepatocyte.
The nature of series [12]: Drug metabolism in cynomolgus monkey cryopreserved hepatocytes assessed as metabolite M2 formation. Type of series: ADME, cell-based, Macaca fascicularis, Hepatocyte.
Series [13] is described as follows: Glutathione reactivity in human hepatic microsomes assessed as GSH-adduct formation. Type of series: ADME, Liver, Microsome.
Series [14] in a line: Brain to plasma permeability coefficient, Kp of the compound in dog at 3 mg/kg, iv or po at 2 hrs post dose. Type of series: ADME, organism-based, Canis lupus familiaris. An outline of the steps:
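Dog terminal study, with brain, plasma and CSF collected at 2.0 hr. Brain:plasma Kp, Kp,uu and Ccsf:Cplasma,u were derived.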

A short description of series [15]: Drug metabolism in human cryopreserved hepatocytes assessed as metabolite M2 formation. The series is classed as ADME, cell-based, Hepatocyte.
Series [16] deals with CYP3A4 (Homo sapiens, UniProt P08684). Put plainly: Induction of CYP3A4 in cryopreserved human hepatocytes measured after 48 hrs. The series is classed as ADME, cell-based. A digest of the protocol:
as §1

Series [17] is described as follows: Brain to plasma permeability coefficient, Kp of the compound in Sprague-Dawley rat at 0.1 to 0.2 mg/kg, iv measured at 0.25 hrs post dose. The series is classed as ADME, organism-based. An outline of the steps:
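Sprague-Dawley rats were dosed IV at 0.1–0.2 mg/kg, with brain and plasma sampled at 0.25 hr. Brain:plasma Kp was calculated, with Kp,uu where unbound fractions were available.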

Series [18] can be described thus: Aqueous solubility of the compound at pH 7.4. The series is classed as physicochemical. The following applies: buffer.
Series [19] concerns the target T1, Cytochrome P450 1A2 (Homo sapiens, UniProt P05177).
T1 sequence (P05177 whole entry): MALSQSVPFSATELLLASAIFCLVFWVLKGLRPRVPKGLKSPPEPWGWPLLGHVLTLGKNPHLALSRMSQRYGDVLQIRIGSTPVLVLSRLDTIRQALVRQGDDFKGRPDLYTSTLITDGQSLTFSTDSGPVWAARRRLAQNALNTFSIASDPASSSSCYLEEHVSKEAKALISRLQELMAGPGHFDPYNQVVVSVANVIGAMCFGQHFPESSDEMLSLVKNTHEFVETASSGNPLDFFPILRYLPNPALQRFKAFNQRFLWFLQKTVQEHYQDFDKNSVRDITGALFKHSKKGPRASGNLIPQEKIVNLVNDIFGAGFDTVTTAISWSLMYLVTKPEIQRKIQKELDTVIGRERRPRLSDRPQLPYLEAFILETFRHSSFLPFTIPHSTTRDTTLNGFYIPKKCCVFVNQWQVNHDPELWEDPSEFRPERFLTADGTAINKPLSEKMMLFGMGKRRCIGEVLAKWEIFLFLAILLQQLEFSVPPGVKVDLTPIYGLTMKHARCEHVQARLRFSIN
In words: Inhibition of CYP1A2 (unknown origin). Type of series: ADME.

Series [20] is described as follows: Unbound plasma concentration in human. Type of series: ADME, cell-free.

The values below come from ChEMBL document CHEMBL4028836, “Optimization of M4 positive allosteric modulators (PAMs): The discovery of VU0476406, a non-human primate in vivo tool compound for translational pharmacology” (Bioorg Med Chem Lett, 2017).

Bounds are passed on as bounds.

Sequence of CYP3A4 (P08684 whole entry): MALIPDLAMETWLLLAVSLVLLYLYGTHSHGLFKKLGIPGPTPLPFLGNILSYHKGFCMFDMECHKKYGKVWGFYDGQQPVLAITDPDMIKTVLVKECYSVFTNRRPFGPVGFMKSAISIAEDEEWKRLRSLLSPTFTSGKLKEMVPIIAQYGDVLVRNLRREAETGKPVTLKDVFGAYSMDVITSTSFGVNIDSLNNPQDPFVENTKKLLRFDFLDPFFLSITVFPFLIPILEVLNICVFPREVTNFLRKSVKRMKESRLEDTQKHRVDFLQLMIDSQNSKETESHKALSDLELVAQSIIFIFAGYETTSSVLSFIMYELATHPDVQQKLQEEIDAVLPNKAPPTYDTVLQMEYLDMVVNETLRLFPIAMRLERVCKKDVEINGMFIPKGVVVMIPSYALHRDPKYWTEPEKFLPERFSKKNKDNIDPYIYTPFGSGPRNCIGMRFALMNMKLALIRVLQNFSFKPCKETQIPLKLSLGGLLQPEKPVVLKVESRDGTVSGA
Sequence of CYP2B6 (P20813 whole entry): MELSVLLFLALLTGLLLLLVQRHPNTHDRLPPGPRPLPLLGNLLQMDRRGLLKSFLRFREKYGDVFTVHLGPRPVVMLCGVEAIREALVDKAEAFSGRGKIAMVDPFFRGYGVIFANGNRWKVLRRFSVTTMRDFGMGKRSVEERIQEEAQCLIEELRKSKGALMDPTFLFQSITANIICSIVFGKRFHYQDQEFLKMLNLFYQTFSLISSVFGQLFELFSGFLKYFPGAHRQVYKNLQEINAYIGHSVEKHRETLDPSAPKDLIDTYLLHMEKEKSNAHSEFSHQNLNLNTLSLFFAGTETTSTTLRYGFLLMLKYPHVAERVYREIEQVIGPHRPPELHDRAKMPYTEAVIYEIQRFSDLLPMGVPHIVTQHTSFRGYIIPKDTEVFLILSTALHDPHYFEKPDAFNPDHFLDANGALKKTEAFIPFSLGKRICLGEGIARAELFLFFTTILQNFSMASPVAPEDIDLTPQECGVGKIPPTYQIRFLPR
Sequence of Muscarinic acetylcholine receptor M5 (P08911 whole entry): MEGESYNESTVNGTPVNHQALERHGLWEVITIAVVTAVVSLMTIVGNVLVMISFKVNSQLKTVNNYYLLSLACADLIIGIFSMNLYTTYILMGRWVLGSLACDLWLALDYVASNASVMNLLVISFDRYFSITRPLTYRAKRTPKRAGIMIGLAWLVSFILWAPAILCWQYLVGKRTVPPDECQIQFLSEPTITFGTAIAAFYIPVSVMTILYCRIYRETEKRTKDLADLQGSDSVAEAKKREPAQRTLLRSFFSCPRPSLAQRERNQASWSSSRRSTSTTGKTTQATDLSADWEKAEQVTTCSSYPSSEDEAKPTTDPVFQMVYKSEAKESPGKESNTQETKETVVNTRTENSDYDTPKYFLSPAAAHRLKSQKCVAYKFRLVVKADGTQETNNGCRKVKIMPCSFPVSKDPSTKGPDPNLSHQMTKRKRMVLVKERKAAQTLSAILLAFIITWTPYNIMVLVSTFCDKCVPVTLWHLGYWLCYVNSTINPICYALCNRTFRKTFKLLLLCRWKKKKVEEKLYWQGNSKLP
Sequence of Muscarinic acetylcholine receptor M3 (P08483 whole entry): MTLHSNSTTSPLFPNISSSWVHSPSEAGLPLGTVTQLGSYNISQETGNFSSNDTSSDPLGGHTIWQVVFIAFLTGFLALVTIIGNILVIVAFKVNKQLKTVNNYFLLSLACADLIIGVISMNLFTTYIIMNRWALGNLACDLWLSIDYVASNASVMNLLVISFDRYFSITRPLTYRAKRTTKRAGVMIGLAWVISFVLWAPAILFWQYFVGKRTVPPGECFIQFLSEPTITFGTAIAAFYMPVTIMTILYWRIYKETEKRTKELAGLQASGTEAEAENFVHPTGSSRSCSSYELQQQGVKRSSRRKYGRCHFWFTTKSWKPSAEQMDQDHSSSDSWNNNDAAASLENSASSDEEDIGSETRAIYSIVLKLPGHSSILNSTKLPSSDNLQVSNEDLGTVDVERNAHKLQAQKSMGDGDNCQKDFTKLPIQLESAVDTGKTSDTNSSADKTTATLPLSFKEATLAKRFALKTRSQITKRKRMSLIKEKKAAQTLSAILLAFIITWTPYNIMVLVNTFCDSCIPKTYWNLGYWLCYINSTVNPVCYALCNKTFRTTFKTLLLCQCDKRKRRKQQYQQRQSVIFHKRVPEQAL

The EC50 is the concentration needed to bring the measured effect to its halfway point. By Vdss is commonly meant the apparent volume that relates the amount in the body to the concentration in plasma or blood. One may read the fraction unbound as free concentration divided by total concentration. What is called Kp is the ratio of the level in a tissue or fluid to that in plasma or blood. For orientation: solubility means how much of the substance goes into solution per volume. The IC50 is the concentration at which inhibition is half-maximal. For `Cc1nnc2sc(C(=O)NCc3ccc(-c4cccnc4F)cc3)c(N)c2c1C`, the EC50 at 48 h in series [1] and in series [16] was above 50 µM throughout. Moreover, the Drug metabolism result in series [2], in series [4], in [5], in series [6], in series [9] and in series [11] was “Metabolite_Detected” each time. The Drug metabolism result in series [12] and in [15] was “Metabolite_Detected” in each case. Moreover, the Vdss in series [3] is 0.34 L/kg. Also, the EC50 in series [7] and in series [10] was above 30 µM each time. For the same molecule, the fraction unbound in [8] was determined as 0.02; in [20], 0.011. In addition, the Activity result in series [13] is “Not Active”. For the same molecule, the Kp came to 0.74 in series [14] and 0.11 in [17]. Moreover, in series [18], the solubility was below 0.5 µM. In series [19], inhibition was half-maximal at 11 µM (IC50).
